This is an account of results in ChEMBL document CHEMBL3751726, “A stepwise dechlorination/cross-coupling strategy to diversify the vancomycin 'in-chloride'” (2016).

Assay type in all cases: functional
The subject of assay [1] is Enterococcus faecalis. Nature of the assay: Antimicrobial activity against vancomycin-susceptible Enterococcus faecalis MMX 101 after 18 to 20 hrs by microdilution method. The procedure, abridged:
(§1)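 Standard microtiter plate-based broth microdilution assay. The top concentration tested was 64 µg/mL, so inhibition that was not reached is reported as >64 µg/mL. The strains are methicillin-susceptible S. aureus ATCC 29213 and vancomycin-susceptible E. faecalis MMX 101.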
(In general: In broth dilution the organism is exposed to a series of concentrations in liquid medium.)

Assay [2] concerns Staphylococcus aureus. The assay can be described thus: Antimicrobial activity against methicillin-susceptible Staphylococcus aureus ATCC 29213 after 18 to 20 hrs by microdilution method. The method in brief: as §1
For assay [3], the system named is Staphylococcus aureus. Nature of the assay: Antimicrobial activity against methicillin-resistant Staphylococcus aureus MMX 2002 after 18 to 20 hrs by microdilution method.
The test system of assay [4] is Enterococcus faecalis. Nature of the assay: Antimicrobial activity against vancomycin-resistant Enterococcus faecalis MMX 486 expressing VanA after 18 to 20 hrs by microdilution method.
For assay [5], the system named is Enterococcus faecalis. Nature of the assay: Antimicrobial activity against vancomycin-resistant Enterococcus faecalis MMX 202 expressing VanB after 18 to 20 hrs by microdilution method.

Converted amounts (≈) assume the structure as drawn.

One may read the MIC as the smallest concentration in the dilution series that meets the test's criterion for growth inhibition. For the compound `CN[C@@H](CC(C)C)C(=O)N[C@@H]1C(=O)N[C@H](CC(N)=O)C(=O)N[C@@H]2C(=O)N[C@@H]3C(=O)N[C@@H](C(=O)N[C@H](C(=O)O)c4cc(O)cc(O)c4-c4cc3ccc4O)[C@@H](O)c3ccc(c(-c4ccc(-c5ccccc5)cc4)c3)Oc3cc2cc(c3O[C@@H]2O[C@H](CO)[C@@H](O)[C@H](O)[C@H]2O[C@H]2C[C@](C)(N)[C@H](O)[C@H](C)O2)Oc2ccc(cc2)[C@@H]1O`, the MIC against Enterococcus faecalis [1], against Staphylococcus aureus [2], against Staphylococcus aureus [3], against Enterococcus faecalis [4] and in the assay with Enterococcus faecalis [5] was over 64 µg/mL in each case.
As for `CN[C@@H](CC(C)C)C(=O)N[C@@H]1C(=O)N[C@H](CC(N)=O)C(=O)N[C@@H]2C(=O)N[C@@H]3C(=O)N[C@@H](C(=O)N[C@H](C(=O)O)c4cc(O)cc(O)c4-c4cc3ccc4O)[C@@H](O)c3ccc(c(-c4cccc(CN)c4)c3)Oc3cc2cc(c3O[C@@H]2O[C@H](CO)[C@@H](O)[C@H](O)[C@H]2O[C@H]2C[C@](C)(N)[C@H](O)[C@H](C)O2)Oc2ccc(cc2)[C@@H]1O`, the MIC against Enterococcus faecalis [1], in the assay on Staphylococcus aureus [2], against Staphylococcus aureus [3], against Enterococcus faecalis [4] and in the assay on Enterococcus faecalis [5] was over 64 µg/mL in each case.
Regarding `CN[C@H](CC(C)C)C(=O)N[C@H]1C(=O)N[C@@H](CC(N)=O)C(=O)N[C@H]2C(=O)N[C@H]3C(=O)N[C@H](C(=O)N[C@H](C(=O)O)c4cc(O)cc(O)c4-c4cc3ccc4O)[C@H](O)c3ccc(c(Cl)c3)Oc3cc2cc(c3O[C@@H]2O[C@H](CO)[C@@H](O)[C@H](O)[C@H]2O[C@H]2C[C@](C)(N)[C@H](O)[C@H](C)O2)Oc2ccc(cc2Cl)[C@H]1O` [VANCOMYCIN], the values for the MIC against Enterococcus faecalis [1], in the assay with Enterococcus faecalis [4] and in the assay on Enterococcus faecalis [5] were 2 µg/mL (≈ 1.38 µM), over 64 µg/mL and 8 µg/mL (≈ 5.52 µM), respectively.
Regarding `CN[C@@H](CC(C)C)C(=O)N[C@@H]1C(=O)N[C@H](CC(N)=O)C(=O)N[C@@H]2C(=O)N[C@@H]3C(=O)N[C@@H](C(=O)N[C@H](C(=O)O)c4cc(O)cc(O)c4-c4cc3ccc4O)[C@@H](O)c3ccc(c(-c4ccc5[nH]ccc5c4)c3)Oc3cc2cc(c3O[C@@H]2O[C@H](CO)[C@@H](O)[C@H](O)[C@H]2O[C@H]2C[C@](C)(N)[C@H](O)[C@H](C)O2)Oc2ccc(cc2)[C@@H]1O`, the MIC against Enterococcus faecalis [1], in the assay on Staphylococcus aureus [2], against Staphylococcus aureus [3], with Enterococcus faecalis [4] and against Enterococcus faecalis [5] was over 64 µg/mL each time.
With `CN[C@@H](CC(C)C)C(=O)N[C@@H]1C(=O)N[C@H](CC(N)=O)C(=O)N[C@@H]2C(=O)N[C@@H]3C(=O)N[C@@H](C(=O)N[C@H](C(=O)O)c4cc(O)cc(O)c4-c4cc3ccc4O)[C@@H](O)c3ccc(c(-c4ccoc4)c3)Oc3cc2cc(c3O[C@H]2O[C@@H](CO)[C@H](O)[C@@H](O)[C@@H]2O[C@H]2C[C@](C)(N)[C@H](O)[C@H](C)O2)Oc2ccc(cc2)[C@@H]1O`, the MIC against Enterococcus faecalis [1] was over 64 µg/mL; in the assay on Staphylococcus aureus [2] it was 64 µg/mL (≈ 44.2 µM); in the assay with Staphylococcus aureus [3], 64 µg/mL (≈ 44.2 µM); against Enterococcus faecalis [4], over 64 µg/mL; in the assay with Enterococcus faecalis [5], over 64 µg/mL.
For `CCCCCC/C=C/c1cc2ccc1Oc1cc3cc(c1O[C@@H]1O[C@H](CO)[C@@H](O)[C@H](O)[C@H]1O[C@H]1C[C@](C)(N)[C@H](O)[C@H](C)O1)Oc1ccc(cc1)[C@H](O)[C@H](NC(=O)[C@@H](CC(C)C)NC)C(=O)N[C@H](CC(N)=O)C(=O)N[C@@H]3C(=O)N[C@@H]1C(=O)N[C@@H](C(=O)N[C@H](C(=O)O)c3cc(O)cc(O)c3-c3cc1ccc3O)[C@H]2O`, the MIC in the assay with Enterococcus faecalis [1], in the assay on Staphylococcus aureus [2], in the assay with Staphylococcus aureus [3], in the assay with Enterococcus faecalis [4] and against Enterococcus faecalis [5] was over 64 µg/mL throughout.
As to `CN[C@@H](CC(C)C)C(=O)N[C@@H]1C(=O)N[C@H](CC(N)=O)C(=O)N[C@@H]2C(=O)N[C@@H]3C(=O)N[C@@H](C(=O)N[C@H](C(=O)O)c4cc(O)cc(O)c4-c4cc3ccc4O)[C@@H](O)c3ccc(c(Cl)c3)Oc3cc2cc(c3O[C@H]2O[C@@H](CO)[C@H](O)[C@@H](O)[C@@H]2O[C@@H]2C[C@@](C)(N)[C@@H](O)[C@@H](C)O2)Oc2ccc(cc2)[C@@H]1O`, the MIC with Enterococcus faecalis [1] was 8 µg/mL (≈ 5.65 µM); in the assay with Staphylococcus aureus [2] it was 4 µg/mL (≈ 2.83 µM); in the assay on Staphylococcus aureus [3], 4 µg/mL (≈ 2.83 µM); in the assay on Enterococcus faecalis [4], over 64 µg/mL; in the assay with Enterococcus faecalis [5], 64 µg/mL (≈ 45.2 µM).
For `CN[C@@H](CC(C)C)C(=O)N[C@@H]1C(=O)N[C@H](CC(N)=O)C(=O)N[C@@H]2C(=O)N[C@@H]3C(=O)N[C@@H](C(=O)N[C@H](C(=O)O)c4cc(O)cc(O)c4-c4cc3ccc4O)[C@@H](O)c3ccc(c(-c4cccc(F)c4)c3)Oc3cc2cc(c3O[C@@H]2O[C@H](CO)[C@@H](O)[C@H](O)[C@H]2O[C@H]2C[C@](C)(N)[C@H](O)[C@H](C)O2)Oc2ccc(cc2)[C@@H]1O`, the MIC with Enterococcus faecalis [1], in the assay on Staphylococcus aureus [2], against Staphylococcus aureus [3], against Enterococcus faecalis [4] and in the assay on Enterococcus faecalis [5] was over 64 µg/mL throughout.
In turn, `CC(=O)NC[C@H]1CN(c2ccc(N3CCOCC3)c(F)c2)C(=O)O1` [LINEZOLID] registered an MIC in the assay with Staphylococcus aureus [3] of 1 µg/mL (≈ 2.96 µM).
Regarding `CN[C@@H](CC(C)C)C(=O)N[C@@H]1C(=O)N[C@H](CC(N)=O)C(=O)N[C@@H]2C(=O)N[C@@H]3C(=O)N[C@@H](C(=O)N[C@H](C(=O)O)c4cc(O)cc(O)c4-c4cc3ccc4O)[C@@H](O)c3ccc(cc3)Oc3cc2cc(c3O[C@@H]2O[C@H](CO)[C@@H](O)[C@H](O)[C@H]2O[C@H]2C[C@](C)(N)[C@H](O)[C@H](C)O2)Oc2ccc(cc2)[C@@H]1O`, the MIC in the assay with Enterococcus faecalis [1] is 32 µg/mL (≈ 23.2 µM); in the assay on Staphylococcus aureus [2] it was 8 µg/mL (≈ 5.8 µM); against Staphylococcus aureus [3], 8 µg/mL (≈ 5.8 µM); against Enterococcus faecalis [4], over 64 µg/mL; with Enterococcus faecalis [5] it was over 64 µg/mL.
As to `CN[C@@H](CC(C)C)C(=O)N[C@@H]1C(=O)N[C@H](CC(N)=O)C(=O)N[C@@H]2C(=O)N[C@@H]3C(=O)N[C@@H](C(=O)N[C@H](C(=O)O)c4cc(O)cc(O)c4-c4cc3ccc4O)[C@@H](O)c3ccc(c(-c4cccc(C(N)=O)c4)c3)Oc3cc2cc(c3O[C@@H]2O[C@H](CO)[C@@H](O)[C@H](O)[C@H]2O[C@H]2C[C@](C)(N)[C@H](O)[C@H](C)O2)Oc2ccc(cc2)[C@@H]1O`, the MIC in the assay on Enterococcus faecalis [1], against Staphylococcus aureus [2], against Staphylococcus aureus [3], against Enterococcus faecalis [4] and in the assay with Enterococcus faecalis [5] was over 64 µg/mL throughout.
